Among the data in ChEMBL document CHEMBL1817611, “Synthesis, antitubercular activity, and SAR study of N-substituted-phenylamino-5-methyl-1H-1,2,3-triazole-4-carbohydrazides” (2011) are MIC values, retold here.

Values after ≈ are worked out from the molar mass of the structure shown.

In this assay the test system is Mycobacterium tuberculosis. The experiment in a line: Antitubercular activity against Mycobacterium tuberculosis H37Rv ATCC 27294 by microplate alamar blue assay. Format: functional. Put shortly: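 Resazurin-based (Alamar Blue) colorimetric redox indicator used to assess growth of M. tuberculosis H37Rv. MIC (µg/mL) is taken as the lowest drug concentration that prevents a colour change from blue (no growth) to pink (growth).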
The molecule `Cc1c(C(=O)N/N=C/c2ccccc2)nnn1Nc1ccc(Br)cc1` yielded an MIC of more than 100 µg/mL.
Molecule `Cc1c(C(=O)N/N=C/c2ccccc2)nnn1Nc1ccc(F)cc1` came in with an MIC of more than 100 µg/mL.
`Cc1c(C(=O)N/N=C/c2ccc(Br)s2)nnn1Nc1ccc(Br)cc1` yielded an MIC of more than 100 µg/mL.
`Cc1c(C(=O)N/N=C/c2ccc(Br)s2)nnn1Nc1ccc(F)cc1` came in with an MIC of more than 100 µg/mL.
Molecule `Cc1c(C(=O)N/N=C/c2ccco2)nnn1Nc1ccc(Br)cc1` yielded an MIC of 25.5 µg/mL (≈ 65.5 µM).
Consider `Cc1c(C(=O)N/N=C/c2ccco2)nnn1Nc1ccc(F)cc1`, for which the MIC stood at 12.5 µg/mL (≈ 38.1 µM).
For `Cc1c(C(=O)N/N=C/c2ccc([N+](=O)[O-])o2)nnn1Nc1ccc(Br)cc1`, the MIC was found to be 6.25 µg/mL (≈ 14.4 µM). Compared with the last molecule, the MIC is about 2-fold lower.
For the molecule `Cc1c(C(=O)N/N=C/c2ccc([N+](=O)[O-])o2)nnn1Nc1ccc(F)cc1`, the lowest concentration to inhibit growth (MIC) was 5 µg/mL (≈ 13.4 µM).
Turning to `Cc1c(C(=O)N/N=C/c2ccc([N+](=O)[O-])o2)nnn1Nc1ccccc1`, it took 2.5 µg/mL (≈ 7.04 µM) to inhibit growth (MIC).
As for `Cc1c(C(=O)N/N=C/c2ccc(Br)s2)nnn1Nc1ccccc1`, the MIC was found to be 12.5 µg/mL (≈ 30.8 µM).
For the molecule `Cc1c(C(=O)N/N=C/c2ccc([N+](=O)[O-])o2)nnn1Nc1ccc(Cl)cc1`, the MIC amounted to 5 µg/mL (≈ 12.8 µM).
Molecule `Cc1c(C(=O)N/N=C/c2ccccc2)nnn1Nc1ccc(Cl)cc1` gave an MIC of more than 100 µg/mL.
`Cc1c(C(=O)N/N=C/c2ccccc2)nnn1Nc1ccccc1` returned an MIC of more than 100 µg/mL.
Molecule `Cc1c(C(=O)N/N=C/c2ccc(Br)s2)nnn1Nc1ccc(Cl)cc1` returned an MIC of more than 100 µg/mL.
Under `Cc1c(C(=O)N/N=C/c2ccco2)nnn1Nc1ccc(Cl)cc1` stands 12.5 µg/mL (≈ 36.3 µM); under `Cc1c(C(=O)N/N=C/c2ccco2)nnn1Nc1ccccc1`, 5 µg/mL (≈ 16.1 µM).
Turning to `CC[C@@H](CO)NCCN[C@@H](CC)CO` [ETHAMBUTOL], the lowest concentration to inhibit growth (MIC) was 2 µg/mL (≈ 9.79 µM). Against the preceding molecule, the MIC is about 2.5-fold lower.
Consider `CC(C)CCOc1ccc(NC(=S)Nc2ccc(OCCC(C)C)cc2)cc1` [TIOCARLIDE], for which it took 2.5 µg/mL (≈ 6.24 µM) to inhibit growth (MIC).
